Screening results: PubChem BioAssay, several laboratories
An excerpt weighted towards active compounds, which were near 5.9% of everything screened.
Phagocytosis inh – blocks phagocytosis by macrophages; J774A.1 macrophage IgG-bead phagocytosis, imaging; 0.07% of 110,000 active; inhibition, % at 5 µM;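 active means inhibition above the mean of the plate negative controls plus 5 SD, cut at about 13% in these data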;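 further: phagocytic index as fraction of beads internalized from green versus red external bead signal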
DAT uptake mod – human DAT dopamine uptake with cocaine, either direction. LLC-PK1 hDAT cells, [14C]-dopamine uptake with cocaine IC80; actives deviate in either direction. B-score at 10 µM. 1.3% of 110,000 active. AID 449768;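 active means Z score or B-score, a plate-position-corrected score, falls beyond the plate's 99.7% confidence bounds, in either direction; inactive means both scores lie inside the 99.7% bounds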
Measles CPE – protection of cells from measles virus; 1.5% of 140,000 active; protection (pct of control), % at 4 µM; AID 841; Measles virus-infected cells, CPE protection, absorbance; in the data active means protection mostly above about 24%, no sharp cut-off; inactive means mostly below about 26%
Pyk2 oligo antag – blocks oligomerization of human Pyk2 in cells; Q14289; Q293 cells, Pyk2 FERM NanoBiT luminescence; stronger effect = lower value; z-score (the deposit names both 25 µM and 10 µM); 0.83% of 99,000 active; AID 1347419;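 active means Z-score of -3 or lower, scaled per plate to the spread of control and sample wells; inactive means z-score above -3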;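 further: negative z-score means lost luminescence so less FERM oligomerization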
Cav32 inh – human Cav3.2 channel inhibition, primary screen; 4% of 100,000 active; B-score at 10 µM; O95180; Cav3.2-expressing cells, Fluo-4 calcium fluorescence FDSS; stronger effect = lower value;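 active means single-dose well whose peak fluorescence ratio is a statistical outlier from its plate by either plate-standardised score or position-corrected B-score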
HIV Rev-RRE inh – disrupts HIV-1 Rev binding to RRE RNA; Rev peptide-RRE RNA binding, FRET; P05866; 0.79% of 97,000 active; inhibition, % at 8 µM;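 active means inhibition above the screen-wide mean plus 3 SD, cut at about 35% in these data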
Target sequence (P05866 whole entry, looked up): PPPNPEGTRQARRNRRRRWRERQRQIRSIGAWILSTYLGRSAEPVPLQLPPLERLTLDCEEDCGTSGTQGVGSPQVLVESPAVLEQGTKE
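Probe or stimulus: fluorescein-Rev peptide as binding partner; assay system: Cy5-tagged RRE RNA duplex with fluorescein-tagged Rev peptide; timing: 5 min compound–RNA preincubation, then 15 min with peptide, 25 °C; medium: HEPES pH 7.5 buffer with KCl, MgCl2, NaCl and EDTA; signal: fluorescein-to-Cy5 FRET, 480 nm excitation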
Numbers stand for hits; . = inactive; / = not tested or not shown; + = active, no number; [ ] = remark or other dose.

SMILES	Phagocytosis inh	DAT uptake mod	Measles CPE	Pyk2 oligo antag	Cav32 inh	HIV Rev-RRE inh
O=P1(Oc2ccccc2)CC=C[C@H](COCc2ccccc2)O1 (stereo partly specified)	/	.	/	/	.	/
CCN(CC)c1ccc(N=Cc2c(O)n(Cc3ccccc3)c(=O)[nH]c2=O)cc1	.	.	.	.	-4.35	.
CCN(CC)CCNC(=O)c1c(O)c2ccccc2n(Cc2ccccc2)c1=O	.	.	.	.	.	.
COC1CC(OC2CCC3(C)C(CCC4C3CCC3(C)C(C5=CC(=O)OC5)C(OC(C)=O)CC43O)C2)OC(C)C1OC1OC(COC2OC(CO)C(O)C(O)C2O)C(O)C(O)C1O (stereo unspecified)	/	-8.92	/	/	.	/
COc1cccc(CN2CCN(C(=O)COc3ccc4ccccc4c3)CC2)c1	.	2.39	.	.	/	.
Cc1ccc(C(c2nnnn2Cc2ccccc2)N2CC=C(c3ccc(F)cc3)CC2)cc1 (stereo unspecified)	/	.	.	.	-3.16	.
O=c1[nH]c(=O)n(Cc2ccccc2)c(O)c1C=NCCCO	.	.	.	.	.	.
COc1ccc(N=C(C)c2c(O)n(C3CCCCC3)c(=O)[nH]c2=O)c(OC)c1	.	.	.	-3.35	.	.
Cc1ccccc1C1=NCC(=O)N(CC(=O)NCc2ccco2)c2sc3c(c21)CCCC3	.	.	.	.	-7.21	.
CCN1C(=O)NC(=O)/C(=C/c2cc(C)n(-c3sc(C)c(C)c3C#N)c2C)C1=O	.	/	.	/	/	/
CC(C)CCOC(=O)c1c(N)n(CC2CCCO2)c2nc3ccccc3nc12 (stereo unspecified)	.	.	.	.	.	.
CCOC(=O)c1c(-n2c(C)cc(/C=C3/C(=O)NC(=O)N(CC)C3=O)c2C)sc2c1CCCC2	/	.	/	.	-3.51	.
Cc1ccnc(-n2c(C)cc(C=C3C(=O)N(C)C(=S)N(C)C3=O)c2C)c1	.	.	.	.	.	51.9
CCn1nc(-c2cccs2)nc2c(=O)n(C)c(=O)nc1-2	.	/	.	-3.33	/	/
Cc1cc(C)cc(-n2c(C)cc(/C=C3\C(=O)NC(=O)N(C)C3=O)c2C)c1	.	/	.	/	/	/
CC(C)CCn1c(=O)c(C(=O)Nc2ccccc2S(N)(=O)=O)c(O)c2ccccc21	.	.	.	.	-5.39	.
Cc1ccc(Cn2cc(C=O)c(-c3ccc(C)cc3)n2)cc1	.	/	.	/	/	/
CC(C)OCCCNC(=O)c1c(N)n(CC2CCCO2)c2nc3ccccc3nc12 (stereo unspecified)	.	.	.	.	-4.48	.
CC(C)[C@@]1(NC(=O)[C@@H]2C=C3c4cccc5[nH]cc(c45)C[C@H]3N(C)C2)O[C@@]2(O)[C@@H]3CCCN3C(=O)[C@H](Cc3ccccc3)N2C1=O	/	/	.	/	/	/
COC(=O)C1=C(c2ccc(S(C)(=O)=O)cc2)C[C@@H]2CC[C@H]1N2C(=O)NCCNC(C)=O	/	.	/	/	.	/
CCOc1ccccc1-n1c(O)c(C=Nc2ccc(N(CC)CC)cc2)c(=O)[nH]c1=O	.	.	.	.	.	/
CCCCn1c(=O)c(C(=O)Nc2nc3ccccc3[nH]2)c(O)c2ccccc21	.	/	/	/	/	/
c1ccc(-c2nnc(C3CC(c4cccnc4)=NO3)o2)cc1 (stereo unspecified)	/	.	/	/	.	/
Fc1ccc(C2=CCN(C(c3ccc(Cl)cc3)c3nnnn3Cc3ccccc3)CC2)cc1 (stereo unspecified)	.	/	.	/	/	/
Cc1ccc(C2=NCC(=O)N(CC(=O)N3CCCCC3)c3sc(C)c(C)c32)cc1	/	.	.	.	.	.
SMILES	Phagocytosis inh	DAT uptake mod	Measles CPE	Pyk2 oligo antag	Cav32 inh	HIV Rev-RRE inh
O=C(Cc1cc(=O)[nH]c(=O)[nH]1)N1CCN(CCO)CC1	/	.	/	/	.	/
C/C(=N\NC(=S)Nc1ccccc1)c1c(O)n(C)c(=O)n(C)c1=O	.	/	.	/	/	/
Cc1nc2cc(C(F)(F)F)ccc2n1C1CCN(Cc2nnnn2CCc2ccccc2)CC1	/	3.51	.	.	.	.
CCN(CC)c1ccc(N=Cc2c(O)n(-c3ccccc3C)c(=O)[nH]c2=O)cc1	.	.	.	.	.	65.6
CCCNC(=O)c1c(N)n(CC2CCCO2)c2nc3ccccc3nc12 (stereo unspecified)	.	-8.94	.	.	-6.16	.
CCCC1(CCC)C(=O)NC(=NCc2ccccc2)NC1=O	.	-7.43	.	.	/	.
CC(C)[C@@]1(NC(=O)[C@@H]2C[C@@H]3c4cccc5[nH]cc(c45)C[C@H]3N(C)C2)O[C@@]2(O)[C@@H]3CCCN3C(=O)[C@H](Cc3ccccc3)N2C1=O	/	3.62	.	/	-5.39	/
Cc1cc(/C=C2\C(=O)NC(=O)N(c3cccc(Br)c3)C2=O)c(C)n1C	/	/	39.0	/	/	/
CCN1/C(=C\C=C\C2=[N+](CC)c3ccccc3C2(C)C)C(C)(C)c2ccccc21	+[artifact]	/	.	-3.37	/	57.1[fluorescence artefact?]
CC(C)C(=O)c1cn(Cc2ccccc2C#N)c2ccccc12	.	.	.	.	-5.63	.
CCCCC1(CCCC)C(=O)NC(=Nc2cccc(C)c2)NC1=O	/	.	.	.	.	.
O=c1c2ccccc2nc(-c2cccs2)n1-c1ccccc1	/	.	.	.	.	.
COC/C=C1\CN2C3C[C@@H]1[C@H]1COC4=Nc5cc(OC)c(OC)c(OC)c5[C@@]43C[C@@H]12	/	.	/	/	.	/
O=C(c1ccccc1F)c1cn(Cc2ccccc2)c2ccccc12	.	.	.	.	-3.55	.
COc1ccc(OC)c2c1CCC1NCCOC21 (stereo unspecified)	.	/	.	/	/	/
COC(=O)C1=C(c2cc3ccccc3s2)C[C@@H]2CC[C@H]1N2C(=O)NCCS(C)=O (stereo partly specified)	/	.	/	/	.	/
OC1/C(=C/c2ccc(F)cc2)N2CCC1CC2 (stereo unspecified)	.	/	.	/	/	/
O=c1[nH]c(=O)n(Cc2ccco2)c(O)c1/C=N/N1CCCCC1	.	/	.	/	/	/
Cc1cc(C)cc(N2C(=O)NC(=O)/C(=C\c3cccn3-c3ccccc3)C2=O)c1	/	/	.	/	/	/
CC(C)OC(=O)c1c(N)n(CC2CCCO2)c2nc3ccccc3nc12 (stereo unspecified)	.	.	.	.	.	.
N=C1c2ccccc2CN1NC(=O)c1ccc(Br)cc1	.	/	.	.	/	/
CC/C(=N\Nc1ccccc1)c1c(O)n(C)c(=O)n(C)c1=O	.	/	28.3	/	/	/
CCC(=O)c1cn(Cc2ccc(C#N)cc2)c2ccccc12	.	.	.	.	.	.
COc1cc2c(cc1C=O)OCO2	/	/	35.1	/	/	/
Oc1c(Br)cc(Br)cc1Oc1ccc(Br)cc1Br	/	.	.	/	.	/
Nc1c(C(=O)OC2CCCCC2)c2nc3ccccc3nc2n1CC1CCCO1 (stereo unspecified)	.	3.39	.	.	/	.
CCCCn1c(=O)c(C(=O)Nc2cnccn2)c(O)c2ccccc21	.	.	.	.	-2.64	.
CC(C)n1c(=O)c(C=Nc2ccc(F)cc2)c(O)n(Cc2ccco2)c1=O	.	/	.	/	/	/
CCOc1ccc(-n2c(O)c(C=Nc3ccc(N(CC)CC)cc3)c(=O)[nH]c2=O)cc1	.	.	.	.	.	71.4
